# According to ChEMBL document CHEMBL5620366, “Design, synthesis and biological evaluation of peptidomimetic benzothiazolyl ketones as 3CLpro inhibitors against SARS-CoV-2” (Eur J Med Chem, 2023):
# Experiments:
# [1] = molecular target: Replicase polyprotein 1ab (Severe acute respiratory syndrome coronavirus 2, UniProt P0DTD1); assay: Inhibition of recombinant SARS-CoV-2 3CLpro using Dacyl-KTSAVLQSGFRKME-Edans as substrate preincubated for 10 mins followed by substrate addition measured for 5 mins by FRET assay
# SARS-CoV-2 = assay: Antiviral activity against SARS-CoV-2 WIV04 infected in African green monkey Vero E6 cells assessed as reduction in viral replication preincubated cells for 1 hr followed by viral infection for 24 hrs by real-time fluorescence quantitative PCR method; assay type: functional, organism-based; conditions: Severe acute respiratory syndrome coronavirus 2, WIV04, Vero C1008
# [2] = Half life in ICR mouse at 10 mg/kg, iv measured for 24 hrs by LC-MS/MS analysis; assay type: ADME, organism-based; conditions: in vivo
# Procedure, shortened: (§1)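 Male/female unspecified ICR mice, three per group, randomly assigned, given a single intravenous dose of 10 mg/kg. Whole blood was drawn at 0.083, 0.25, 0.5, 1, 2, 4, 8 and 24 h. Plasma (20 μL) was precipitated with MeOH containing internal standard, then analysed by LC-MS/MS. Parameters came from non-compartmental analysis.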
# [3] = AUC (0 to t) in ICR mouse at 10 mg/kg, iv measured for 24 hrs by LC-MS/MS analysis; assay type: ADME, organism-based; conditions: in vivo; procedure, shortened: as §1
# [4] = Selectivity index, ratio of CC50 for African green monkey Vero E6 cells to EC50 for SARS-CoV-2 WIV04 infected in African green monkey Vero E6 cells; assay type: toxicity; conditions: read-out: Ratio CC50/EC50
# [5] = Cmax in ICR mouse at 20 mg/kg, po measured for 24 hrs by LC-MS/MS analysis; assay type: ADME, organism-based; conditions: in vivo
# Procedure, shortened: (§2)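 ICR mice, three per group, randomly assigned, received a single 20 mg/kg oral dose, with a parallel 10 mg/kg IV group for bioavailability. Blood was sampled at 0.25, 0.5, 1, 2, 4, 6, 8 and 24 h. Plasma was protein-precipitated with MeOH plus internal standard and quantified by LC-MS/MS. Parameters came from non-compartmental analysis.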
# [6] = AUC (0 to infinity) in ICR mouse at 10 mg/kg, iv measured for 24 hrs by LC-MS/MS analysis; assay type: ADME, organism-based; conditions: in vivo; procedure, shortened: as §1
# [7] = Oral bioavailability in ICR mouse at 20 mg/kg measured for 24 hrs by LC-MS/MS analysis; assay type: ADME, organism-based; conditions: in vivo; procedure, shortened: as §2
# [8] = Half life in ICR mouse at 20 mg/kg, po measured for 24 hrs by LC-MS/MS analysis; assay type: ADME, organism-based; conditions: in vivo; procedure, shortened: as §2
# Vero C1008 = assay: Cytotoxicity against African green monkey Vero E6 cells incubated for 48 hrs by Luminescent cell viability assay; assay type: toxicity, cell-based; conditions: chlorocebus sabaeus, vero c1008, 48 h
# Procedure, shortened: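 Vero E6 cells were seeded at 2.5 × 10³/well and grown 48 h, then exposed to compound at 0.5–200 μM for a further 48 h (n = 3). Viability was read by a luminescent cell-viability reagent after 10 min. Values came from curve fitting.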
# [9] = AUC (0 to infinity) in ICR mouse at 20 mg/kg, po measured for 24 hrs by LC-MS/MS analysis; assay type: ADME, organism-based; conditions: in vivo; procedure, shortened: as §2
# [10] = AUC (0 to t) in ICR mouse at 20 mg/kg, po measured for 24 hrs by LC-MS/MS analysis; assay type: ADME, organism-based; conditions: in vivo; procedure, shortened: as §2
# [11] = molecular target: Chymotrypsinogen A (Bos taurus) (UniProt P00766); assay: Inhibition of bovine pancreatic alpha-chymotrypsin using N-succinyl-AAPF-AMC as substrate at 20 uM preincubated for 10 mins followed by substrate addition measured for 10 mins by fluorescence based assay relative to control; conditions: time 20.0 min
# Procedure, shortened: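 Chymotrypsin (5 nM final) was preincubated 10 min with 20 μM compound in PBS, pH 7.4. The reaction was started with N-succinyl-AAPF-AMC (10 μM final). Fluorescence (ex 380/em 460 nm) was read every 1 min for 10 min.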
# [12] = molecular target: Procathepsin L (Homo sapiens) (UniProt P07711); assay: Inhibition of cathepsin L (unknown origin) using Z-FR-AMC at 20 uM as substrate measured for 10 mins by fluorescence based assay relative to control
# Procathepsin L (Homo sapiens), sequence (P07711 114-333 limits assumed): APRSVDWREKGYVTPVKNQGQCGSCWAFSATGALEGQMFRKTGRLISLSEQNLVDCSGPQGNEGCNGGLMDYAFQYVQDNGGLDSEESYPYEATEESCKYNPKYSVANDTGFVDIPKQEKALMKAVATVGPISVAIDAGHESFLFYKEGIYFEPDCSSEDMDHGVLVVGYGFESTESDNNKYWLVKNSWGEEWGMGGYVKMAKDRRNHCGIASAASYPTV
Compound,IC50 [1] [µM],t1/2 [2] [min],AUCt [3] [ng·h/mL],Cmax [5] [ng/mL],AUC [6] [ng·h/mL],F [7] [%],t1/2 [8] [min],AUC [9] [ng·h/mL],AUCt [10] [ng·h/mL],further results
COc1ccc(C[C@H](NS(=O)(=O)C(F)(F)F)C(=O)N2[C@@H]3CC[C@@H](C3)[C@H]2C(=O)N[C@@H](C[C@@H]2CCNC2=O)C(=O)c2nc3ccccc3s2)cc1,5.34,–,–,–,–,–,–,–,–,–
CN(C)S(=O)(=O)N[C@H](C(=O)N1[C@@H]2CC[C@@H](C2)[C@H]1C(=O)N[C@@H](C[C@@H]1CCNC1=O)C(=O)c1nc2ccccc2s1)C(C)(C)C,0.584,–,–,–,–,–,–,–,–,–
CC(C)(C)OC(=O)N[C@H](C(=O)N1[C@@H]2CC[C@@H](C2)[C@H]1C(=O)N[C@@H](C[C@@H]1CCNC1=O)C(=O)c1nc2ccccc2s1)C(C)(C)C,5,–,–,–,–,–,–,–,–,–
CC(C)(C)[C@H](NS(=O)(=O)C(F)(F)F)C(=O)N1[C@@H]2CC[C@@H](C2)[C@H]1C(=O)N[C@@H](C[C@@H]1CCNC1=O)C(=O)c1nc2ccccc2s1,0.868,44.4,3783,3342,3857,67.98,45.6,5153,5143,EC50 (SARS-CoV-2): 0.32 µM; selectivity ratio [4]: 429; CC50 (Vero C1008): 137 µM
[2H]C([2H])([2H])C(=O)N[C@H](C(=O)N1[C@@H]2CC[C@@H](C2)[C@H]1C(=O)N[C@@H](C[C@@H]1CCNC1=O)C(=O)c1nc2ccccc2s1)C(C)(C)C,0.527,–,–,–,–,–,–,–,–,–
CC(C)(C)OC[C@H](NS(=O)(=O)C(F)(F)F)C(=O)N1[C@@H]2CC[C@@H](C2)[C@H]1C(=O)N[C@@H](C[C@@H]1CCNC1=O)C(=O)c1nc2ccccc2s1,2.74,–,–,–,–,–,–,–,–,–
O=C1NCC[C@H]1C[C@H](NC(=O)[C@@H]1[C@H]2CC[C@H](C2)N1C(=O)[C@H](CC1CCCCC1)NS(=O)(=O)C(F)(F)F)C(=O)c1nc2ccccc2s1,5.14,–,–,–,–,–,–,–,–,–
CC(C)(C)[C@H](NC(=O)C(F)(F)F)C(=O)N1C[C@H]2[C@@H]([C@H]1C(=O)N[C@H](C#N)C[C@@H]1CCNC1=O)C2(C)C [NIRMATRELVIR],–,25.2,2240,1819,2241,22.85,30.6,1029,1023,CC50 (Vero C1008): > 500 µM
O=C1NCC[C@H]1C[C@H](NC(=O)[C@@H]1[C@H]2CC[C@H](C2)N1C(=O)[C@@H](NS(=O)(=O)C(F)(F)F)C12CC3CC(CC(C3)C1)C2)C(=O)c1nc2ccccc2s1,1.65,82.8,33780,9327,34308,48.1,126,33207,32473,EC50 (SARS-CoV-2): 0.18 µM; selectivity ratio [4]: 300; inhibition [11]: 55.8%; inhibition [12]: 27%; CC50 (Vero C1008): 54 µM
CC(C)(F)C(=O)N[C@H](C(=O)N1[C@@H]2CC[C@@H](C2)[C@H]1C(=O)N[C@@H](C[C@@H]1CCNC1=O)C(=O)c1nc2ccccc2s1)C(C)(C)C,1.27,–,–,–,–,–,–,–,–,–
CC(C)(C)[C@H](NC(=O)C(F)(F)F)C(=O)N1[C@@H]2CC[C@@H](C2)[C@H]1C(=O)N[C@@H](C[C@@H]1CCNC1=O)C(=O)c1nc2ccccc2s1,0.11,28.2,2281,1597,2284,47.25,54.6,2161,2155,–
